Activity calls are given as the source filed them. Cut-off read from the data, not from the text of the source, unless noted: active = inhibition above about 31%; inactive = the rest.
Tests used:
[1] = HUVEC growth inhibition – cell-based, human, primary screen (AID 575;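 active = viability at or below 30% in both replicate assays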;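 note: 100% = median of untreated cell wells with 0.1% DMSO on each plate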); conditions: HUVEC proliferation, CellTiter-Glo luminescence, 72 h; at 10 µM; stronger effect = lower value
Summary of the method: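 Test system: primary human umbilical vein endothelial cells. Quantity: 1250 cells/well. Compound: single 10 µM dose, 0.1% DMSO, from 5x medium stock. Timing: 72 h treatment at 37 °C. Detection: ATP-based CellTiter-Glo luminescent read. Benchmarks: vehicle and MePR control wells. Format: 384-well plates coated with collagen.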

[2] = H69AR cell proliferation blockers – human, duplicate replicates, primary screen (AID 580;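 active = viability at or under a set limit in both replicates, limit being median viability minus 3 SD, cut at about 48% in these data, passing the limit was not always enough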;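 note: 100% = mean luminescence of untreated wells and 0% = no signal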); conditions: H69AR lung tumor cells viability, ATP luminescence, 72 h; at 10 µM; stronger effect = lower value
[3] = MRP1 drug-resistance reversers in H69AR cells – cell-based, doxorubicin co-treatment, pilot screen (AID 601;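 active = viability loss from added drug above about 55%, and viability with drug at most 40%, in both replicates, limit read from the data, passing the limit was not always enough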); conditions: CellTiter-Glo, 72 h, at 10 µM; for differential viability (reversal): stronger effect = higher value
[4] = yeast transport mutant growth inhibition pilot in 384-well plates, post-Golgi transport modulator project (AID 636); conditions: absorbance 615 nm, about 18 h, stronger effect = higher value
[5] = growth suppression of yeast trafficking mutant, preliminary HTS, modulators of trafficking downstream of Golgi apparatus project, 1536-format plate, OD 615 nm (AID 637; in the data active = inhibition above about 30%); conditions: yeast transport mutant growth, absorbance 615 nm, 18 h; stronger effect = higher value
[6] = H69AR cells + 2 uM doxorubicin, measured here: viability with 2 uM doxorubicin, stronger effect = lower value
[7] = H69AR cells, compound alone cytotoxicity

SMILES	viability [1]	viability [2]	differential viability (reversal) ([3]; H69AR cells + 2 uM doxorubicin)	viability [3, 6] [%]	viability [3, 7] [%]	inhibition [4]	inhibition [5]
COCC(C)NC(=O)CCS(=O)(=O)c1nc(-c2ccc(OC)cc2)cc(C(F)(F)F)n1 (stereo not given)	8.82% (active)	23.7% (active)	-11.7% (inactive)	35.3	23.7	-7.87% (inactive)	-0.63% (inactive)
O=c1oc2ccccc2c(O)c1CN1CCCCC1	96.3% (inactive)	99.9% (inactive)	16.1% (inactive)	83.8	99.9	-6% (inactive)	2.22% (inactive)
Cc1ccc(C)c(C(=O)NC2CC(C)(C)NC(C)(C)C2)c1	98.5% (inactive)	86.7% (inactive)	-0.525% (inactive)	87.3	86.7	-5.71% (inactive)	-6.98% (inactive)
O=c1cc(CSc2nnnn2-c2ccccc2)nc2scc(-c3ccccc3)n12	92% (inactive)	101% (inactive)	6.61% (inactive)	93.9	101	0.13% (inactive)	-7.62% (inactive)
COc1ccccc1NS(=O)(=O)c1ccc(NC(=O)c2nc3ncccn3n2)cc1	94.7% (inactive)	96.3% (inactive)	11.2% (inactive)	85.1	96.3	-1.17% (inactive)	7.3% (inactive)
COc1ccccc1CNC(=O)C1CCN(S(=O)(=O)N2CCCCC2)CC1	83.4% (inactive)	81.7% (inactive)	1.51% (inactive)	80.2	81.7	-1.97% (inactive)	3.81% (inactive)
COc1ccccc1-c1ccc(Nc2cccc(C(C)=O)c2)nn1	55.8% (inactive)	71.6% (inactive)	15.8% (inactive)	55.8	71.6	-0.52% (inactive)	-4.92% (inactive)
CCn1c(SCC(=O)NCCc2ccc(Cl)cc2)nnc1-c1cccs1	87.7% (inactive)	98.9% (inactive)	4.62% (inactive)	94.3	98.9	4.03% (inactive)	3.17% (inactive)
Oc1ccc(-c2onc(C(F)(F)F)c2-c2cscn2)c(O)c1	108% (inactive)	103% (inactive)	5.71% (inactive)	97.3	103	-2.99% (inactive)	4.92% (inactive)
O=C(NCCN1CCCC1)C1COc2ccccc2O1 (stereo not given)	105% (inactive)	95.7% (inactive)	1.77% (inactive)	93.9	95.7	-7.14% (inactive)	-3.02% (inactive)
O=C(O)C1C2CCC(C2)C1C(=O)NCCCn1ccnc1 (stereo not given)	112% (inactive)	90.6% (inactive)	6.16% (inactive)	84.4	90.6	-7.24% (inactive)	-0.79% (inactive)
Cc1cc(NCCCn2ccnc2)n2c(nc3ccccc32)c1C#N	94% (inactive)	100% (inactive)	7.14% (inactive)	93.3	100	4.29% (inactive)	6.51% (inactive)
CN(C)S(=O)(=O)N1CCN(S(=O)(=O)c2ccc(F)cc2)CC1	90.7% (inactive)	101% (inactive)	4.42% (inactive)	96.1	101	2.8% (inactive)	-2.22% (inactive)
CCC1(CC)C(=O)C(C)(C)C(=O)OC1c1cccs1 (stereo not given)	120% (inactive)	90.7% (inactive)	5.04% (inactive)	85.7	90.7	-2.89% (inactive)	2.86% (inactive)
CS(=O)(=O)N(CC(=O)N1CCCCCC1)c1ccccc1	95.2% (inactive)	98.2% (inactive)	8.29% (inactive)	90	98.2	-5.79% (inactive)	1.9% (inactive)
COC(=O)CN(c1ccc2c(c1)OCO2)S(C)(=O)=O	102% (inactive)	110% (inactive)	12.5% (inactive)	97.9	110	-2.63% (inactive)	6.67% (inactive)
CCOc1ccccc1OCCn1nnc2ccccc21	101% (inactive)	98.7% (inactive)	18.4% (inactive)	80.3	98.7	-5.73% (inactive)	5.24% (inactive)
O=C(NCc1nc2ccccc2[nH]1)c1ccco1	106% (inactive)	90.7% (inactive)	7.09% (inactive)	83.7	90.7	-4.13% (inactive)	-1.9% (inactive)
COc1cccc(NC(=O)C2CCN(c3ncccn3)CC2)c1	90% (inactive)	94% (inactive)	-2.54% (inactive)	96.6	94	-6.4% (inactive)	-12.5% (inactive)
COc1ccc(-n2c(N)c(C(=O)NCc3ccco3)c3nc4ccccc4nc32)c(OC)c1	61.8% (inactive)	11% (active)	-1.38% (inactive)	12.4	11	-0.8% (inactive)	-0.16% (inactive)

SMILES	viability [1]	viability [2]	differential viability (reversal) ([3]; H69AR cells + 2 uM doxorubicin)	viability [3, 6] [%]	viability [3, 7] [%]	inhibition [4]	inhibition [5]
Cc1ccc(OCc2nnc(SCC(=O)Nc3ccc4c(c3)OCO4)n2C)cc1	91.2% (inactive)	76.9% (inactive)	-22.4% (inactive)	99.3	76.9	-7.07% (inactive)	6.98% (inactive)
Cc1nc2ccccc2c(=O)n1NC(=O)c1ccc(F)cc1Cl	103% (inactive)	94.2% (inactive)	-4.19% (inactive)	98.4	94.2	-4.34% (inactive)	2.22% (inactive)
COc1ccc(CCNC(=O)c2nc3ncccn3n2)cc1OC	113% (inactive)	102% (inactive)	7.66% (inactive)	94.5	102	-4.08% (inactive)	7.78% (inactive)
COc1ccc(C(=O)COC(=O)CCn2nnc(-c3cccs3)n2)cc1	110% (inactive)	102% (inactive)	9.01% (inactive)	93.4	102	-0.27% (inactive)	-6.35% (inactive)
O=S(=O)(c1ccccc1)N1CCN(C2CCCCCCC2)CC1	100% (inactive)	87.5% (inactive)	-6.82% (inactive)	94.3	87.5	-1.45% (inactive)	1.9% (inactive)
CC(=O)OC(C(=O)NCc1ccco1)c1cccnc1 (stereo not given)	104% (inactive)	87% (inactive)	3.39% (inactive)	83.6	87	-2.08% (inactive)	2.86% (inactive)
Cc1ccc(NCc2nnc(SCC(=O)NCc3ccco3)n2CC2CCCO2)cc1Cl (stereo not given)	85.6% (inactive)	88.5% (inactive)	-7.28% (inactive)	95.8	88.5	5% (inactive)	-3.17% (inactive)
CCc1nnc(NC(=O)CCC(=O)Nc2ccccc2)s1	94.8% (inactive)	90% (inactive)	-2.88% (inactive)	92.9	90	-4.27% (inactive)	5.71% (inactive)
O=C(Nc1ccc(Cl)c(Cl)c1)Nc1cc(C(=O)N2CCOCC2)ccc1N1CCCCC1	105% (inactive)	95.9% (inactive)	4.12% (inactive)	91.8	95.9	-4.08% (inactive)	-2.22% (inactive)
CN(Cc1nc(-c2ccncc2)no1)S(=O)(=O)c1ccc(Br)cc1	90.4% (inactive)	89.6% (inactive)	-4.28% (inactive)	93.9	89.6	-5.32% (inactive)	1.75% (inactive)
COc1ccc(CCNS(=O)(=O)c2ccc(C(=O)NCc3ccco3)cc2)cc1OC	83.4% (inactive)	80.9% (inactive)	-4.64% (inactive)	85.6	80.9	1.3% (inactive)	10.9% (inactive)
COc1ccc(CN2C(=O)C(O)(CC(=O)c3c(C)n[nH]c3C)c3ccccc32)cc1OC (stereo not given)	105% (inactive)	95.4% (inactive)	3.36% (inactive)	92	95.4	-0.53% (inactive)	-4.44% (inactive)
O=C(O)C1C2CCC(O2)C1C(=O)Nc1cccc(F)c1 (stereo not given)	80.9% (inactive)	90.8% (inactive)	10.3% (inactive)	80.5	90.8	-4.74% (inactive)	3.02% (inactive)
O=C(c1ccco1)N1CCN(C(=O)c2ccc(Cn3cc(Br)cn3)o2)CC1	91% (inactive)	79.7% (inactive)	-12.7% (inactive)	92.4	79.7	-2.11% (inactive)	2.86% (inactive)
O=C1CCCc2c1nn(-c1ccccc1)[n+]2[O-]	110% (inactive)	98.1% (inactive)	1.57% (inactive)	96.5	98.1	-5.33% (inactive)	-5.4% (inactive)
COc1ccc(C2C(C(C)=O)=C(C)N=c3s/c(=C\c4ccc5c(c4)OCO5)c(=O)n32)c(OC)c1 (stereo not given)	77.2% (inactive)	99.7% (inactive)	-2.84% (inactive)	103	99.7	-2.08% (inactive)	-4.76% (inactive)
Cc1cc(C)n(-c2nc(C)nc3c2cnn3-c2ccccc2)n1	87.4% (inactive)	87.3% (inactive)	-1.5% (inactive)	88.8	87.3	-3.77% (inactive)	6.19% (inactive)
CSc1nc2ccc(S(=O)(=O)N3CCOCC3)cc2s1	101% (inactive)	89.9% (inactive)	-4.54% (inactive)	94.4	89.9	-6.53% (inactive)	2.06% (inactive)
CN1CCN(c2nc(-c3ccncc3)nc3ccccc23)CC1	78.3% (inactive)	78.3% (inactive)	49.5% (inactive)	28.8	78.3	-5.47% (inactive)	1.75% (inactive)
CCc1nnc(NC(=O)CSc2nnc(-c3ccoc3C)n2CC(C)C)s1	85.8% (inactive)	106% (inactive)	12.6% (inactive)	93.8	106	-4.67% (inactive)	11.3% (inactive)

Source: PubChem BioAssay
